Data on three compounds can be found in PMC10471475 (Parasites, Hosts and Diseases, 2023).

Data set [1] can be described thus: Pharmacokinetic analysis of N-89 in mice after single po or iv administration. It is filed as in vivo, ICR mice. The note with it: for plasma concentration: detection limit 5 ng/ml. In short, it runs like this:
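Male ICR mice got a single dose of test compound: 75 mg/kg po in olive oil or 30 mg/kg iv in 10% ethanol/10% Cremophor EL/80% saline. Blood sampled 0.25–10 h, one sample per mouse, 5 mice per time. Plasma obtained by centrifugation 10 min, 945 g, 4°C, acetonitrile-extracted, then LC/MS/MS (detection limit 5 ng/ml). Cmax observed; AUC and MRT from the mean time course (n=5).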

In data set [2] the test system is P. berghei (NK65 strain). Briefly: Peters' 4-day suppressive test by different administration routes. It is filed as in vivo, Plasmodium berghei. The gist of the method: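 Peters' 4-day test: male ICR mice, iv inoculation of 1×10^5 P. berghei NK65-infected erythrocytes. First dose 2 h post-inoculation, then dosing on days 0–3. Routes and doses: po 0–80 mg/day in olive oil; iv 0–80 mg/day in ethanol/Cremophor EL/saline 10:10:80; sq 0–8 mg/day in the iv vehicle. Vehicle controls; 5 mice/group. Day-4 thin-film parasitemia, expressed as percent reduction; ED50/ED90 by sigmoidal dose-response fit.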

The test system of data set [3] is P. berghei (NK65 strain). Put plainly: Antimalarial activity following repeated oral dosing. It is filed as in vivo, Plasmodium berghei. Conditions: for Parasitemia day 1: before treatment (treatment days 2-4); for Parasitemia day 2: start of treatment.
Data set [4] relates to P. falciparum. Conditions: cited from earlier work.
Data set [5] relates to mouse mammary tumor FM3A cells. The note with it: in vitro; cited from earlier work.
Data set [6] relates to malaria parasites in mice. Conditions: ointment, transdermal, cited from earlier work.
Data set [7] deals with P. berghei. Conditions: cited from earlier work.
Setting [8] is: ICR, mouse, plasma, iv, 30 mg/kg.
The mark [9] stands for this setting: ICR, mouse, plasma, po, 75 mg/kg.
Setting [10] is: po, olive oil, 4 days, parasitemia on day 4.
Where [11] appears, read: 50 mg/kg po thrice daily days 2-4.
Where [12] appears, read: 50 mg/kg po thrice daily for 3 days.
[13] abbreviates: 75 mg/kg po 3 times daily days 2-4.

Values joined by “and” are separate entries in the source; they are usually repeats but may differ in a detail not shown here. Identical values can stand only once. Marks after values point to notes of the source that are not given here.

By AUC(0-inf) is commonly meant the area under the concentration-time curve extrapolated to infinity. As usually defined, the AUC(0-t) is the area under the concentration-time curve up to a stated or last time point. One may read the MRT as a mean duration of stay, worked out from the concentration-time curve. What is called half-life is how long it takes for the measured level to halve. Read a low half-life as rapid decline. In general, bioavailability refers to the share of a dose that reaches the circulation, judged against a reference dose that is usually intravenous. A higher bioavailability goes with good availability. As a reminder, the Cmax is the maximum level reached in the sampled fluid or tissue. The Tmax is the time at which the peak concentration occurs. The term ED50 denotes the dose at which the effect has come halfway, by size or by number of responders. Higher therefore signals weaker potency. In data set [1] (setting [8]), `C1CCCCCC2(CCCCC1)OOCCCOO2` [N-89, 1,2,6,7-tetraoxaspiro[7.11]nonadecane] returned an area under the curve AUC(0-inf) of 13600 ng·h/mL, an area under the curve AUC(0-t) of 13600 ng·h/mL, an MRT of 14.4 min and a Vd of 0.53 L/kg. In data set [1] (setting [8]), this compound showed a clearance of 36.8 mL/min/kg, a concentration at 0.25 h of 18.3 µg/mL and a half-life of 90 min. The bioavailability in data set [1] (ICR, mouse, plasma, oral, 75 mg/kg) was found to be 7.01%. For the same compound, in data set [1] (setting [9]), the total exposure AUC(0-inf) stood at 2380 ng·h/mL, the AUC(0-t) came out at 2370 ng·h/mL, the peak level (Cmax) was 1.59 µg/mL and the MRT was determined as 107 min. For the same compound, in data set [1] (setting [9]), the time to peak (Tmax) was 45 min, the concentration at 8 h stood at 0.0081 µg/mL and the half-life was 58.2 min. In data set [1] (mice, 30 mg/kg iv, at 5 h), the plasma concentration entry was “could not be detected”. For the same compound, the plasma concentration result in data set [1] (mice, 75 mg/kg po, at 10 h) was “could not be detected”. Besides, in data set [1] (mice, single dose 75 mg/kg po (Table 1)), the peak concentration (Cmax) is 1590 µg/mL. Moreover, in data set [2] (Plasmodium berghei, 96 h, sq, ethanol:Cremophor EL:saline 1:1:8, 4 days), it took a dose of 2.5 ± 1.1 mg/kg to reach the 50% effect level (ED50). This compound gave a median effective dose (ED50) in data set [2] (Plasmodium berghei, iv, 96 h, iv, ethanol:Cremophor EL:saline 1:1:8, 4 days) of 14.5 ± 1.9 mg/kg. In addition, the ED90 in data set [2] (iv, ethanol:Cremophor EL:saline 1:1:8, 4 days) turned out to be 21.0 ± 0.8 mg/kg. Further, in data set [2] (setting [10]), the 50% effective dose (ED50) turned out to be 20.5 ± 2.0 mg/kg and the ED90 stood at 43.5 ± 1.5 mg/kg. In addition, in data set [2] (sq, ethanol:Cremophor EL:saline 1:1:8, 4 days), the ED90 was found to be 3.8 ± 1.0 mg/kg. The “Parasitemia day 1” value in data set [3] (50 mg/kg po group) came out at 0.10±0.04%. In data set [3] (setting [11]), the “Parasitemia day 3” value was 0.11±0.06%, the “Parasitemia day 4” value is listed as 0.01±0.01%, the “Parasitemia day 5” value was 0.002±0.004^c % and the “Parasitemia day 6” value is 0.00^b %. Also, in data set [3] (setting [11]), the “parasitemia of the one mouse not yet cured on day 5” value is given as 0.01% and the “Parasitemia day 2” value turned out to be 0.51±0.14%. In addition, in data set [3] (setting [12]), the cure effect result is “complete cure effect” and the “day on which parasites were eliminated / all mice cured, no recurrence to day 30” value was determined as 6 days. Besides, in data set [3] (setting [13]), the “Parasitemia day 3” value is given as 0.26±0.05%, the “Parasitemia day 4” value was 0.01±0.01^a %, the “Parasitemia day 5” value is 0.00^b % and the “Parasitemia day 6” value came out at 0.00%. For the same compound, in data set [3] (setting [13]), the “parasitemia of the 4 mice not yet cured on day 4” value is “below 0.015%” and the “Parasitemia day 2” value was 0.70±0.19%. Also, in data set [3] (75 mg/kg po 3 times daily for 3 days), the “day on which parasites were eliminated / all mice cured, no recurrence to day 30” value was 5 days and 4 to 5 days. Further, in data set [3] (75 mg/kg po group), the “Parasitemia day 1” value is given as 0.09±0.07%. The “EC50 value of P. falciparum in vitro” value in data set [4] is 6.8 ng/mL. For the same compound, in data set [5], the “toxicity against P. falciparum relative to FM3A cells (selective toxicity)” value is 350 fold. Further, in data set [6] (60 mg/kg twice daily for 4 days at 0.2% parasitemia), the “day from which parasites disappeared post-treatment” value was 7 days. Moreover, the “recurrence and dermal irritation” value in data set [6] (60 mg/kg twice daily for 4 days) is “without parasite recurrence or dermal irritation”.

With `C[C@H]1[C@@H](OCc2ccc(C(=O)O)cc2)O[C@@H]2O[C@@]3(C)CC[C@H]4[C@H](C)CC[C@@H]1[C@@]24OO3` [artelinic acid], the “effect of topical gel on infected mice” value in data set [7] (gel applied topically twice/day x 3 days post-infection, dose 270 mg/kg) is listed as “prevented the death”.

`CO[C@H]1O[C@@H]2O[C@@]3(C)CC[C@H]4[C@H](C)CC[C@@H]([C@H]1C)[C@@]24OO3` [artemether]: in data set [7] (improved formulation, same experimental conditions, dose 60 mg/kg), the “effect of topical formulation on infected mice” value is reported as “efficient”.
